Active and inactive are the calls of the source. No cut-off for these calls is given here.
Assays:
[1] = Cytotoxicity against MRP1 overexpressing human MCF7/VP cells after 48 hrs by SRB binding assay; type: functional, cell-based
Procedure, shortened: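 MCF-7/VP (MRP1-expressing, Pgp-negative) cells seeded at ~15% confluency and allowed 24 h to attach. Exposed 48 h to graded concentrations without vincristine. Survival measured by SRB binding versus ethanol controls.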

[2] = Cytotoxicity against human T24 cells after 48 hrs by SRB binding assay; type: cell-based; conditions: T-24, 48 h
[3] = Cytotoxicity against Pgp overexpressing human NCI/ADR cells after 48 hrs by SRB binding assay; type: functional, cell-based; conditions: NCI/ADR-RES
Procedure, shortened: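 NCI/ADR (Pgp-overexpressing) cells seeded at ~15% confluency and allowed 24 h to attach. Exposed 48 h to graded concentrations, as solubility allowed, without vinblastine. Survival measured by sulforhodamine B binding as % decrease in SRB binding versus ethanol-vehicle controls, mean of three wells per condition.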

[4] = test system: NCI/ADR; assay: Inhibition of P-glycoprotein activity assessed as increase in accumulation of [3H]vinblastine in NCI/ADR cells; type: cell-based; conditions: Homo sapiens
[5] = test system: MCF7; assay: Cytotoxicity against human MCF7 cells after 48 hrs by SRB binding assay; type: functional, cell-based; conditions: MCF7, 48 h
Procedure, shortened: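 Drug-sensitive MCF-7 cells seeded at ~15% confluency and allowed 24 h recovery. Exposed 48 h to graded concentrations. Survival measured by SRB binding as % decrease versus ethanol-vehicle controls, mean of triplicate wells.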

[6] = Growth inhibition of NCI/ADR cells expressing Pgp/MRP1; type: functional, cell-based; conditions: Homo sapiens, NCI/ADR-RES
Procedure, shortened: (§1)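 NCI/ADR (Pgp-overexpressing) or MCF-7/VP (MRP1-expressing, Pgp-negative) cells were seeded at about 15% confluency and allowed to attach for 24 h. They were then exposed for 48 h to varying compound concentrations, limited by solubility, without added vinca drug. Survival was read by sulforhodamine B binding against ethanol solvent controls. Each value is the mean of three equally treated wells.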

[7] = Growth inhibition of Pgp deficient MCF7/VP cells expressing MRP1; type: functional, cell-based; conditions: Homo sapiens; procedure, shortened: as §1
[8] = test system: HL-60; assay: Cell cycle arrest in HL60 cells assessed as accumulation in S phase at 80 nM; type: functional, Homo sapiens
Procedure, shortened: (§2)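 HL-60 cells exposed 24 or 48 h to drug or ethanol vehicle. Nuclei prepared by detergent-trypsin method: citrate/sucrose/DMSO buffer, trypsin, then trypsin inhibitor plus RNase A, then propidium iodide with spermine, 30 min at 4 °C. Filtered, resuspended, DNA content measured by flow cytometry. Percentages given for G0/G1, S and G2/M. Mean ± SEM.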

[9] = test system: MCF7; assay: Growth inhibition of Pgp deficient MCF7 cells expressing MRP1; type: functional, cell-based; conditions: Homo sapiens; procedure, shortened: as §1
[10] = test system: A10; assay: Induction of microtubule loss in rat A10 cells at 5 uM after 24 hrs; type: functional, cell-based
[11] = test system: HL-60; assay: Cell cycle arrest in HL60 cells assessed as accumulation in […] phase at 80 nM; type: functional, Homo sapiens; procedure, shortened: as §2
[12] = test system: HL-60; assay: Cell cycle arrest in HL60 cells assessed as accumulation in G0/G1 phase at 80 nM; type: functional, Homo sapiens; procedure, shortened: as §2
[13] = test system: HL-60; assay: Cell cycle arrest in HL60 cells assessed as accumulation in S phase at 200 nM; type: functional, Homo sapiens; procedure, shortened: as §2
[14] = test system: HL-60; assay: Cell cycle arrest in HL60 cells assessed as accumulation in […] phase at 200 nM; type: functional, Homo sapiens; procedure, shortened: as §2
[15] = test system: HL-60; assay: Cell cycle arrest in HL60 cells assessed as accumulation in G0/G1 phase at 200 nM; type: functional, Homo sapiens; procedure, shortened: as §2

`COc1ccccc1CCc1cn(Cc2ccccc2)c2nc(N)nc(C)c12` showed an IC50 [1] of 2600 nM, an IC50 [2] of 2500 nM and an IC50 [3] of 2700 nM. For the same compound, the Activity [4] was “Dose-dependent effect” and the IC50 [5] was 2300 nM.

`COc1cccc(CCc2cn(Cc3ccccc3)c3nc(N)nc(C)c23)c1` showed an IC50 [1] of 22000 nM, an IC50 [2] of 25000 nM and an IC50 [3] of 5700 nM. For the same compound, the IC50 [5] was 8000 nM.

With `CC[C@]1(O)C[C@@H]2CN(CCc3c([nH]c4ccccc34)[C@@](C(=O)OC)(c3cc4c(cc3OC)N(C)[C@H]3[C@@](O)(C(=O)OC)[C@H](OC(C)=O)[C@]5(CC)C=CCN6CC[C@]43[C@@H]65)C2)C1` [VINBLASTINE] the IC50 [6] was over 375 nM, the IC50 [7] was 3 nM and the Activity [8] was 6.6%. The IC50 [9] was 2.8 nM, the Activity [10] was “Active” and the Activity [11] was 10.1%. It also gave an Activity [12] of 83.3%.

Compound `CC(=O)O[C@H]1C(=O)[C@@]2(C)[C@H]([C@H](OC(=O)c3ccccc3)[C@]3(O)C[C@H](OC(=O)[C@H](O)[C@@H](NC(=O)c4ccccc4)c4ccccc4)C(C)=C1C3(C)C)[C@]1(OC(C)=O)CO[C@@H]1C[C@@H]2O` [PACLITAXEL] has an IC50 [6] of 2700 nM, an Activity [13] of 22.2% and an Activity [14] of 10.5%. The IC50 [7] was 2.8 nM, the Activity [15] was 67.3% and the IC50 [9] was 2.5 nM.

With `COc1ccc(CCc2cn(Cc3ccccc3)c3nc(N)nc(C)c23)cc1` the IC50 [1] was 22700 nM, the IC50 [2] was 31700 nM and the IC50 [3] was 21700 nM. The IC50 [5] was 13000 nM.
